Assay type in all cases: functional
Assay [1] has as its system Rattus norvegicus. Nature of the assay: Cytoprotective activity in rats when administered 30 mg/kg perorally (Hydrochloric acid as necrotic agent). The conditions noted are these: route oral. Put shortly: (§1)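 Food was withheld for 24 h and water for 1½–18 h. Rats were dosed orally (3–12 mL vehicle/kg) 60 min before 0.75 N HCl, 3.0 mL/kg by gavage. They were killed 60 min after insult, and the stomach was opened along the greater curvature and photographed. Lesion area score ÷4 gave mm²; group mean was compared with controls as % inhibition. Five animals per dose, standard error.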

For assay [2], the system named is Rattus norvegicus. Kind of assay: Cytoprotective activity in rat when administered 30 mg/kg perorally (Ethyl alcohol as necrotic agent). Conditions: route oral. The method in brief:
(§2)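 Food was withheld for 24 h and water for 1½–18 h. Rats were dosed orally (3–12 mL vehicle/kg) 60 min before 100% ethanol, 3.0 mL/kg by gavage. They were killed 60 min after insult, and the stomach was opened along the lesser curvature and photographed. Lesion area score ÷4 gave mm²; group mean was compared with controls as % inhibition. Five animals per dose, standard error.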

In assay [3] the test system is Rattus norvegicus. Nature of the assay: Antisecretory activity in gastric fistula rat when administered perorally. Conditions: Stomach, po. The method in brief: (§3)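 Chronic gastric fistula rats dosed orally. Activity was taken as percent inhibition of gastric acid secretion. The dose giving 50% inhibition (ED50) was calculated by probit analysis.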
Assay [4] concerns Rattus norvegicus. Kind of assay: Cytoprotective activity in rat when administered 50 mg/kg perorally (Ethyl alcohol as necrotic agent). Conditions: route oral. Put shortly:
as §2

For assay [5], the system named is Rattus norvegicus. Nature of the assay: Cytoprotective activity in rats when administered 50 mg/kg perorally (Hydrochloric acid as necrotic agent). Conditions: route oral. Put shortly: as §1
In assay [6] the test system is Rattus norvegicus. Kind of assay: Cytoprotective activity in rats when administered 100 mg/kg perorally (Hydrochloric acid as necrotic agent). The conditions noted are these: route oral. The method in brief: as §1
The test system of assay [7] is Rattus norvegicus. Nature of the assay: Cytoprotective activity in rats when administered 50 mg/kg perorally per orally (Hydrochloric acid as necrotic agent). The conditions noted are these: route oral. The method in brief: as §1
Assay [8] relates to Rattus norvegicus. Kind of assay: Antisecretory activity in gastric fistula rat when administered per orally. Conditions: Stomach, po. The method in brief:
as §3

Assay [9] concerns Rattus norvegicus. Kind of assay: Cytoprotective activity in rat when administered 0.25 mg/kg perorally (Ethyl alcohol as necrotic agent). The conditions noted are these: route oral. Put shortly:
as §2

For assay [10], the system named is Rattus norvegicus. Kind of assay: Cytoprotective activity in rats when administered 0.10 mg/kg perorally per orally (Hydrochloric acid as necrotic agent). Conditions: route oral. Put shortly:
as §1

This is an account of results in ChEMBL document CHEMBL1124595, “Synthesis and biological activity of 3-substituted imidazo[1,2-a]pyridines as antiulcer agents” (1989).

A value given as a limit tells only on which side of the number the result lay.

With `Cc1nc2c(OCc3ccccc3)cccn2c1C(C)SCCNc1nsnc1N` (configuration not stated), the inhibition in vivo (usually the drop in the measured response relative to a control, in per cent) at 30 mg/kg with Rattus norvegicus [1] turned out to be 62%; in the assay on Rattus norvegicus [2] it was 84%. In addition, in the assay on Rattus norvegicus [3], the ED50 (commonly the midpoint of the dose-response relation) is above 25 mg/kg.
The molecule `Cc1nc2c(OCc3ccccc3)cccn2c1C(C)SCCNc1n[s+]([O-])nc1N` (configuration not stated) registered an ED50 with Rattus norvegicus [3] above 25 mg/kg. Further, the inhibition in vivo at 50 mg/kg with Rattus norvegicus [4] and with Rattus norvegicus [5] was 57% each time.
In turn, `C/N=C(/NC#N)NCCSCc1c(C)nc2ccccn12` yielded an inhibition in vivo at 30 mg/kg in the assay with Rattus norvegicus [2] of 97%. In the assay on Rattus norvegicus [3], this molecule returned an ED50 above 25 mg/kg. Moreover, testing at 50 mg/kg in the assay with Rattus norvegicus [5] gave an inhibition in vivo of 60%.
Regarding `Cc1nc2c(OCc3ccccc3)cccn2c1CC#N`, in the assay on Rattus norvegicus [6], at 100 mg/kg the inhibition in vivo was 68%. In the assay with Rattus norvegicus [2], this molecule registered an inhibition in vivo at 30 mg/kg of 90%. For the same molecule, the 50% effect level with Rattus norvegicus [3] (ED50) was put at a dose of 0.9 mg/kg.
`Cc1nc2ccccn2c1C(C)SCCNc1nsnc1N` (configuration not stated) had an ED50 in the assay on Rattus norvegicus [3] above 25 mg/kg. Also, the inhibition in vivo at 50 mg/kg is 54% with Rattus norvegicus [4] and 51% in the assay with Rattus norvegicus [5].
Consider `Cc1nc2ccccn2c1C(C)SCC/N=c1/c(O)c(O)c1=N` (configuration not stated), for which the inhibition in vivo at 50 mg/kg with Rattus norvegicus [7] is 27%; in the assay with Rattus norvegicus [4] it was 7%. In the assay on Rattus norvegicus [8], this molecule registered an ED50 above 25 mg/kg.
Regarding `Cc1nc2ccccn2c1CSCCNc1nsnc1N`, the ED50 with Rattus norvegicus [3] is above 25 mg/kg. For the same molecule, the inhibition in vivo at 50 mg/kg with Rattus norvegicus [4] was 70%; in the assay with Rattus norvegicus [5], 24%.
As to `Cc1nc2ccccn2c1CSCC/N=c1/c(O)c(O)c1=N`, the inhibition in vivo at 50 mg/kg amounted to 34% in the assay with Rattus norvegicus [7] and 0% with Rattus norvegicus [4]. For the same molecule, in the assay with Rattus norvegicus [8], the ED50 was above 25 mg/kg.
For the molecule `Cc1nc2ccccn2c1CSCCNc1n[s+]([O-])nc1N` (configuration not stated), the median effective dose (ED50) in the assay on Rattus norvegicus [3] is above 25 mg/kg. Further, in the assay with Rattus norvegicus [4], the inhibition in vivo at 50 mg/kg worked out at 2%.
`Cc1nc2ccccn2c1C(C)SCCNc1n[s+]([O-])nc1N` (configuration not stated) returned an ED50 in the assay on Rattus norvegicus [3] above 25 mg/kg. The inhibition in vivo at 50 mg/kg with Rattus norvegicus [4] worked out at 47%; in the assay with Rattus norvegicus [5], 36%.
Regarding `CCCCC[C@H](O)/C=C/[C@H]1[C@H](O)CC(=O)[C@@H]1C/C=C\CCCC(=O)O` [DINOPROSTONE], 0.25 mg/kg produced 89% inhibition in vivo in the assay with Rattus norvegicus [9]. Besides, the inhibition in vivo at 0.1 mg/kg with Rattus norvegicus [10] came to 70%. This molecule gave an ED50 in the assay on Rattus norvegicus [8] of 0.83 mg/kg.
